30 compounds from ChEMBL document CHEMBL1129643 (J Med Chem, 1996) can be followed below.

The test system of experiment [1] is Rattus norvegicus. Description: Effective dose was measured to inhibit 50% of quipazine induced head twitches in rat after 24 hr r of peroral administration. The class given is functional. The conditions noted are these: po. In a few lines: (§1)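 Rats received test compound sc or po, 2 or 24 h before quipazine (15 µmol/kg, sc). Head twitches were counted 30–40 min after quipazine. Counts were expressed as percent of a quipazine-treated control group, with at least four animals per dose.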

Experiment [2] concerns the target T1, Alpha-1A adrenergic receptor (Rattus norvegicus, UniProt P43140).
T1 sequence (P43140 whole entry): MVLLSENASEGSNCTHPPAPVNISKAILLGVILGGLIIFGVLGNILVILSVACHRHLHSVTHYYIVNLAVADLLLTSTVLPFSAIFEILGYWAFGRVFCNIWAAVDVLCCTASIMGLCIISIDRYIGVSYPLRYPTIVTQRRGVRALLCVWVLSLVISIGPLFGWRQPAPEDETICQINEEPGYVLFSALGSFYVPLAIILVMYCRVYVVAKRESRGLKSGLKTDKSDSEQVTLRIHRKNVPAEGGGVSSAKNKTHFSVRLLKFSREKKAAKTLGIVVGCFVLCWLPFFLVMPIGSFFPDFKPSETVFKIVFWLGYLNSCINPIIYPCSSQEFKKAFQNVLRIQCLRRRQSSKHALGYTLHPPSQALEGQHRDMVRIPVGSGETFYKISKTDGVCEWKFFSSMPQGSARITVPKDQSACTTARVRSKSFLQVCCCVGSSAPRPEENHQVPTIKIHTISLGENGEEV
Description: Binding affinity to the alpha-1 adrenergic receptor using a radioligand [3H]prazosin binding assay in rat brain membranes. It is filed as cell membranes.

The subject of experiment [3] is Rattus norvegicus. The experiment in a line: Effective dose was measured to inhibit 50% of quipazine induced head twitches in rat after 2 hr of subcutaneous administration. The class given is functional. The conditions noted are these: sc. A digest of the protocol:
as §1

Experiment [4] relates to Rattus norvegicus. Description: Antagonism of Pergolide-Induced Circling Behavior in rats with unilateral 6-OHDA Lesions after 2 hr of sc injection. The class given is functional. A digest of the protocol: (§2)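 Rats with unilateral 6-OHDA lesions were given pergolide (0.050 µmol/kg, sc) to induce contralateral circling. Test compound was injected sc 2 h before pergolide. The effect of each dose was expressed as percent of the mean of control sessions held one week before and one week after the test session for each rat. At least four rats were used per dose.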

The target of experiment [5] is 5-hydroxytryptamine receptor 2A (Rattus norvegicus, UniProt P14842). Description: Binding affinity to serotonin 5-hydroxytryptamine 2A receptors using a radioligand [3H]ketanserin binding assay in rat cortical membranes. The class given is cell membranes.
Chain of 5-hydroxytryptamine receptor 2A (P14842 whole entry): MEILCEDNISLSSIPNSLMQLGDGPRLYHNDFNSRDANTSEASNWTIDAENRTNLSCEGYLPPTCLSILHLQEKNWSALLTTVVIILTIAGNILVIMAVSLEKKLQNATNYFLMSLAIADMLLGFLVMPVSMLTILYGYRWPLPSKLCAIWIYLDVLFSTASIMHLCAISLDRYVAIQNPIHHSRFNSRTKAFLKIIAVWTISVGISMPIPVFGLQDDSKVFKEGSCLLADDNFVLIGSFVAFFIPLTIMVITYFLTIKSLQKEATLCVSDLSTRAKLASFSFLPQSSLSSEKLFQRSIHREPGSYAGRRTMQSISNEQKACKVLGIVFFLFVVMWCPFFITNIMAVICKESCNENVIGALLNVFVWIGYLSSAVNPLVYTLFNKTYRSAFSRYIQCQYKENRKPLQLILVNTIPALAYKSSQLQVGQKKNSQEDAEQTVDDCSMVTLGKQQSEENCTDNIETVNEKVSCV
Experiment [6] deals with Rattus norvegicus. The experiment in a line: Effective dose was measured to inhibit 50% of quipazine induced head twitches in rat after 24 hr r of subcutaneous administration. It is filed as functional. As to conditions: sc. A digest of the protocol: as §1
The target of another experiment is D(2) dopamine receptor (Rattus norvegicus, UniProt P61169). Description: Binding affinity to dopamine receptor D2 using a [3H]-spiperone binding assay in rat cortical membranes. The class given is cell membranes.
Chain of D(2) dopamine receptor (P61169 whole entry): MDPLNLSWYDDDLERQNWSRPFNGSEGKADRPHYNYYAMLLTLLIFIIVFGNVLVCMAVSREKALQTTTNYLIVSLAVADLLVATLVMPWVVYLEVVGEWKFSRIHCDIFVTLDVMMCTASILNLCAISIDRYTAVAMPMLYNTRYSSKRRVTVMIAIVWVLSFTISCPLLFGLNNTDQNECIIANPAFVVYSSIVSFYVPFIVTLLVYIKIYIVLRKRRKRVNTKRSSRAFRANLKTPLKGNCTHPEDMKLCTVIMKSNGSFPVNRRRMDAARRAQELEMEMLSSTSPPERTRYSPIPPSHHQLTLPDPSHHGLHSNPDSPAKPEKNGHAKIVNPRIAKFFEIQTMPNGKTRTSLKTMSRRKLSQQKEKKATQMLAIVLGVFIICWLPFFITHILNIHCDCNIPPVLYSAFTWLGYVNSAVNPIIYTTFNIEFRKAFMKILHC
For experiment [7], the species on record is Rattus norvegicus. Description: Effective dose was measured as fifty percent inhibition of Pergolide induced rotations in rat. The class given is functional. A digest of the protocol: as §2
The subject of experiment [8] is Rattus norvegicus. The experiment in a line: Effective dose was measured to inhibit 50% of quipazine induced head twitches in rat after 24 hr of peroral administration. The conditions noted are these: po.

In the case of `CN(CCOc1cn(-c2ccc(F)cc2)c2cc(Cl)ccc12)CCN1CCNC1=O`, the ED50 (in general, the dose at which the effect has come halfway, by size or by number of responders) in the experiment on Rattus norvegicus [1] was found to be 0.25 µmol/kg; with Rattus norvegicus [3], 0.63 µmol/kg. Also, the IC50 (as a rule, the midpoint of a concentration-inhibition curve) in experiment [2] is 41 nM.

With `CNc1cc(OC)c(C(=O)N[C@H]2CCN(Cc3ccccc3)[C@H]2C)cc1Cl` [NEMONAPRIDE], it took a dose of 0.0057 µmol/kg to reach the 50% effect level with Rattus norvegicus [4] (ED50). The compound further registered an IC50 in [5] of 49 nM.

With `CN(CCN1CCNC1=O)Cc1cn(-c2ccc(F)cc2)c2ccc(Cl)cc12`, the IC50 in experiment [2] came to 23 nM.

Consider `Fc1ccc(-n2cc(OCCN3CCCCC3)c3cc(Cl)ccc32)cc1`, for which the IC50 in experiment [2] amounted to 32 nM.

For the compound `CN(C)CCSc1cn(-c2ccc(F)cc2)c2ccc(Cl)cc12`, the IC50 worked out at 42 nM in experiment [5] and 820 nM in experiment [2].

Regarding `O=C1NCCN1CCN1CCC(c2cn(-c3ccc(F)cc3)c3ccc(Cl)cc23)CC1` [SERTINDOLE], the ED50 was found to be 3.7 µmol/kg in the experiment on Rattus norvegicus [4], 0.03 µmol/kg with Rattus norvegicus [6], 0.039 µmol/kg in the experiment on Rattus norvegicus [1] and 0.035 µmol/kg in the experiment with Rattus norvegicus [3].

In experiment [2], `Fc1ccc(-n2cc(OCCN3CCOCC3)c3cc(Cl)ccc32)cc1` had an IC50 of 110 nM. In other words, the sub-micromolar range.

Consider `CC(C)N1CCN(CCN(C)CCOc2cn(-c3ccc(F)cc3)c3cc(Cl)ccc23)C1=O`, for which the half-maximal inhibitory concentration (IC50) in [2] came out at 600 nM.

Consider `CN(CCCc1cn(-c2ccc(F)cc2)c2ccc(Cl)cc12)CCN1CCNC1=O`, for which the IC50 in [2] came to 43 nM.

Compound `CN(C)CCOc1cn(-c2ccc(F)cc2)c2cc(Cl)ccc12` registered a 50% inhibitory concentration (IC50) in experiment [2] of 170 nM.

As for `CN(CCc1cn(-c2ccc(F)cc2)c2ccc(Cl)cc12)CCN1CCNC1=O`, the concentration for half-maximal inhibition (IC50) in experiment [2] was 15 nM.

For `CN(C)CCc1cn(-c2ccc(F)cc2)c2cc(Cl)ccc12`, the values for the IC50 (in [5]; in experiment [2]; on D(2) dopamine receptor) were 5.5 nM, 130 nM and 650 nM, respectively.

`CCN(CCOc1cn(-c2ccc(F)cc2)c2ccc(Cl)cc12)CCN1CCNC1=O` yielded an IC50 in experiment [2] of 12 nM.

`CC(C)N1CCN(CCN(C)CCc2cn(-c3ccc(F)cc3)c3cc(Cl)ccc23)C1=O`: the figures for the IC50 (in experiment [5]; in experiment [2]; at D(2) dopamine receptor) were 5.8 nM, 400 nM and 190 nM, respectively.

Consider `CN(CCSc1cn(-c2ccc(F)cc2)c2ccc(Cl)cc12)CCN1CCNC1=O`, for which the concentration for half-maximal inhibition (IC50) was determined as 650 nM in experiment [2] and 790 nM on D(2) dopamine receptor.

Regarding `CN(CCCN1CCNC1=O)CCc1cn(-c2ccc(F)cc2)c2cc(Cl)ccc12`, the ED50 came to 8.5 µmol/kg with Rattus norvegicus [6] and 4.7 µmol/kg in the experiment with Rattus norvegicus [3]. For the same compound, the IC50 in experiment [5] was found to be 1.9 nM; in [2], 54 nM; at D(2) dopamine receptor, 400 nM.

As to `CN(C)CCCCc1cn(-c2ccc(F)cc2)c2ccc(Cl)cc12`, the figures for the IC50 (in experiment [5]; in experiment [2]; on D(2) dopamine receptor) were 100 nM, 310 nM and 4800 nM, respectively.

Take `CN(CCc1cn(-c2ccc(F)cc2)c2cc(Cl)ccc12)CCN1CCNC1=O`: the IC50 in [5] is 0.95 nM; in experiment [2], 14 nM; on D(2) dopamine receptor it was 590 nM.

As for `C#CCN(CCOc1cn(-c2ccc(F)cc2)c2ccc(Cl)cc12)CCN1CCNC1=O`, the IC50 in experiment [2] is 88 nM.

Regarding `Cc1nc2sccn2c(=O)c1CCN1CCC(=C(c2ccc(F)cc2)c2ccc(F)cc2)CC1` [RITANSERIN], the ED50 in the experiment listed under Rattus norvegicus [7] was greater than 21 µmol/kg; in the experiment with Rattus norvegicus [6], 0.98 µmol/kg; in the experiment on Rattus norvegicus [3], 0.1 µmol/kg.

The compound `CN(CCCN1CCNC1=O)CCc1cn(-c2ccc(F)cc2)c2ccc(Cl)cc12` came in with an IC50 in [2] of 14 nM.

Regarding `CN(CCCCN1CCNC1=O)Cc1cn(-c2ccc(F)cc2)c2ccc(Cl)cc12`, the IC50 was 110 nM in experiment [5], greater than 100 nM in [2] and 20 nM at D(2) dopamine receptor.

Turning to `CC(C)N1CCN(CCN2CCC(c3cn(-c4ccc(F)cc4)c4cc(Cl)ccc34)CC2)C1=O`, the median effective dose (ED50) in the experiment on Rattus norvegicus [4] is greater than 17 µmol/kg; in the experiment on Rattus norvegicus [8], 0.055 µmol/kg; in the experiment on Rattus norvegicus [6], 0.052 µmol/kg; in the experiment on Rattus norvegicus [3] it was 0.11 µmol/kg.

On to `CN(C)Cc1cn(-c2ccc(F)cc2)c2ccc(Cl)cc12`, for which, in experiment [2], the IC50 worked out at 18 nM.

`CN(C)CCCc1cn(-c2ccc(F)cc2)c2ccc(Cl)cc12` displayed a 50% inhibitory concentration (IC50) in experiment [2] of 73 nM.

On to `CN(C)CCc1cn(-c2ccc(F)cc2)c2ccc(Cl)cc12`, for which, in experiment [2], the IC50 amounted to 40 nM.

The compound `CN(C)CCOc1cn(-c2ccc(F)cc2)c2ccc(Cl)cc12` had a half-inhibitory concentration (IC50) in experiment [2] of 17 nM.

Regarding `CN(C)CCCOc1cn(-c2ccc(F)cc2)c2ccc(Cl)cc12`, the half-maximal inhibitory concentration (IC50) in experiment [5] was 27 nM; in experiment [2], greater than 100 nM; at D(2) dopamine receptor, 24 nM.

As for `CN(CCOc1cn(-c2ccc(F)cc2)c2ccc(Cl)cc12)CCN1CCNC1=O`, the 50% effective dose (ED50) was 3.6 µmol/kg in the experiment with Rattus norvegicus [4], greater than 9.1 µmol/kg in the experiment with Rattus norvegicus [6] and 0.32 µmol/kg in the experiment on Rattus norvegicus [3]. Besides, the IC50 in [2] was 5.7 nM.

As to `CN1CCN(CCOc2cn(-c3ccc(F)cc3)c3ccc(Cl)cc23)CC1`, the ED50 with Rattus norvegicus [4] was 0.048 µmol/kg. Moreover, the IC50 was determined as 100 nM in [5], 150 nM in experiment [2] and 2.4 nM on D(2) dopamine receptor.
